For 2 molecules, Kd results are on record in publication PMC5159748 (Archives of biochemistry and biophysics, 2016).

Experiment [1] concerns the target Microtubules prepared from porcine tubulin, stabilized with paclitaxel (porcine) (UniProt P02550). Kind of experiment: turbidity increase.
In experiment [2] the target is T1, K346 (Drosophila kinesin-1 motor domain; apo-K346) (Drosophila melanogaster, UniProt P17210).
T1 sequence (P17210 2-346): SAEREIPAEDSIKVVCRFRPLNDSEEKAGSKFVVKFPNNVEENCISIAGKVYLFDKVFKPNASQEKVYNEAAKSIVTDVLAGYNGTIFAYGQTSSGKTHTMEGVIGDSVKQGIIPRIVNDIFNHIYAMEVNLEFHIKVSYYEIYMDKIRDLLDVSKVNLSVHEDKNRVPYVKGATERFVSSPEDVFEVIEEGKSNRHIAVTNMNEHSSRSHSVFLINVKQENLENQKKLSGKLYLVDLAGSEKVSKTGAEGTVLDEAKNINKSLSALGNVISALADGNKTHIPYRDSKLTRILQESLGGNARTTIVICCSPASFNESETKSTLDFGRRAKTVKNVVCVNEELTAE
Kind of experiment: stopped-flow FRET. The format is binding. The method, boiled down: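 Apo-K346 (Tev-cleaved, ADP-stripped) at 25 °C in A25 buffer (pH 6.9) with 50 mM KCl and glycerol as indicated. FRET from tyrosines to mdADP: excitation 280 nm, 418 nm long-pass emission. Association: stopped-flow mixing with ≥10-fold excess mdADP, kon = kobs/[mdADP]. Release: 0.84 μM E•mdADP chased with 400 μM MgATP, single-exponential fit. SD from ≥3 transients.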

A word on the Kd: it is a measure of binding affinity in units of concentration. Lower therefore signals a tighter complex.

In experiment [1], “K346, monomeric Drosophila kinesin-1 motor domain (amino acids 2-346) (from UniProt P17210 2-346) (domain or fragment)” showed a Kd of 1800 nM. Turning to `CNc1ccccc1C(=O)O[C@H]1C[C@H](n2cnc3c(N)ncnc32)O[C@@H]1COP(=O)(O)OP(=O)(O)O` [mdADP], binding in experiment [2] was put at a Kd of 2 nM.
